Experiment [1] relates to 5-HT3 receptor (Cavia porcellus). As to the kind of experiment: Tested for the antagonistic activity against 5-hydroxytryptamine 3 receptor from guinea pig ileum. The note with it: concentration not given here. Also noted: concentration or dose not given beside the values.
Experiment [2] concerns the target Serotonin 2 (5-HT2) receptor (Rattus norvegicus) (UniProt P30994+P08909+P14842). As to the kind of experiment: Tested for antagonistic activity against 5-hydroxytryptamine 2 receptor from rat thoracic aorta. Type of experiment: functional, tissue-based. Details: concentration or dose not given beside the values. The note with it: concentration not given here. In outline:
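Thoracic aorta rings (2-3 mm) from male Wistar rats (200-250 g), resting tension 1.5 g, equilibrated 60-90 min. Contracted with 5-HT 3×10^-6 M, taken as 100%. Compounds at 10^-5 M were incubated for 30 min before 5-HT was re-added. Inhibition given as % of the prior response. Means ± SE of 4-6 experiments.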

For another experiment, the species on record is Cavia porcellus. Kind of experiment: Antagonism to 2-methyl-5-HT induced contractions in guinea pig ileum. Format: functional. As to conditions: read-out: pA2 (converted). In outline:
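Isometric recording at 0.5 g resting tension in physiological salt solution gassed with 95% O2/5% CO2 at 37 °C, after 30-min equilibration. Tissue incubated 30 min with a single antagonist concentration before agonist; pA2 calculated against 2-methyl-5-HT by Furchgott's single-concentration method, […]. Means of three to six experiments.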

Another experiment deals with Rattus norvegicus. Kind of experiment: Tested in vivo for antagonistic activity to bradycardic effect of 5-HT in anesthetized rats. Format: functional. As to conditions: read-out: ID50. In outline:
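Male Sprague-Dawley rats (500-550 g), urethane 1 g/kg ip. Heart rate derived from carotid arterial pressure. Serotonin 4 μg/kg iv bolus every 15 min; compounds given iv via the jugular vein 2 min before serotonin. Percent inhibition of bradycardia recorded; ID50 by Litchfield-Wilcoxon.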

In experiment [3] the target is Serotonin 1 (5-HT1) receptor (Rattus norvegicus, UniProt P28564+P30940+P19327+P28565). As to the kind of experiment: Displacement of binding of [3H]-5-HT to 5-hydroxytryptamine 1 receptor in rat cerebral cortex. Type of experiment: tissue-based. In outline:
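Rat cortical membranes homogenized in 50 mM Tris-HCl, centrifuged, pre-incubated at 37 °C for 10 min, then resuspended with 0.1% ascorbic acid and 10 μM pargyline. Incubated with 0.3 nM [3H]-5-HT for 10 min at 37 °C. Nonspecific binding defined with 10 μM 5-HT. Filtered and counted by scintillation. Means of 3-6 experiments.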

Experiment [4] deals with T1, Serotonin 3 (5-HT3) receptor (Rattus norvegicus, UniProt P35563+Q9JJ16).
T1 sequence (P35563 whole entry): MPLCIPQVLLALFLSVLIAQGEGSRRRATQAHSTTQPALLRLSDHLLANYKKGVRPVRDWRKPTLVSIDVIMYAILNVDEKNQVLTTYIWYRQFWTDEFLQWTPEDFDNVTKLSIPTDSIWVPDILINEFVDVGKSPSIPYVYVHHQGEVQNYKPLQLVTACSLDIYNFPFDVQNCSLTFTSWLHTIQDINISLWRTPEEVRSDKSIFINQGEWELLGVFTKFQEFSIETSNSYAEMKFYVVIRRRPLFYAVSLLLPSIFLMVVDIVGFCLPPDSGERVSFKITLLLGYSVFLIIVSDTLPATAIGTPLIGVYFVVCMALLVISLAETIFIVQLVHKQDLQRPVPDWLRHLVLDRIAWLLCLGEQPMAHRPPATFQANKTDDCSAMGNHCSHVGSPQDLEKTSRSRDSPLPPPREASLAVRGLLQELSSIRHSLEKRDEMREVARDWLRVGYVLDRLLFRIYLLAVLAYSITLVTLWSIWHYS
T1 sequence (Q9JJ16 whole entry): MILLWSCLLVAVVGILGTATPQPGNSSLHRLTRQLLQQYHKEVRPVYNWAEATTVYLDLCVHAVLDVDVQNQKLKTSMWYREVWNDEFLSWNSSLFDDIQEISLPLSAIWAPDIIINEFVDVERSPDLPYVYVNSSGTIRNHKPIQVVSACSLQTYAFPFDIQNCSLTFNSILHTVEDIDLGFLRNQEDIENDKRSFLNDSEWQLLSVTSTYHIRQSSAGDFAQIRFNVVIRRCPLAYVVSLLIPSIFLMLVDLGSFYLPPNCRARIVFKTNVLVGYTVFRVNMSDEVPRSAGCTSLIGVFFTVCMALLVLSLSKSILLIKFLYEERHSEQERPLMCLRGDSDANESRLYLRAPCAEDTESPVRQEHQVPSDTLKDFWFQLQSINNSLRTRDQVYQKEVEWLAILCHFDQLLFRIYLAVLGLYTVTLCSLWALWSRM
As to the kind of experiment: Displacement of binding of [3H]-BRL 43694 to 5-hydroxytryptamine 3 receptor in rat cerebral cortex. Format: tissue-based.

We go through 25 compounds from ChEMBL document CHEMBL1127026, “Novel antagonists of 5-HT3 receptors. Synthesis and biological evaluation of piperazinylquinoxaline derivatives” (J Med Chem, 1993).

Sequence of Serotonin 2 (5-HT2) receptor (Rattus norvegicus) (P08909 whole entry, looked up): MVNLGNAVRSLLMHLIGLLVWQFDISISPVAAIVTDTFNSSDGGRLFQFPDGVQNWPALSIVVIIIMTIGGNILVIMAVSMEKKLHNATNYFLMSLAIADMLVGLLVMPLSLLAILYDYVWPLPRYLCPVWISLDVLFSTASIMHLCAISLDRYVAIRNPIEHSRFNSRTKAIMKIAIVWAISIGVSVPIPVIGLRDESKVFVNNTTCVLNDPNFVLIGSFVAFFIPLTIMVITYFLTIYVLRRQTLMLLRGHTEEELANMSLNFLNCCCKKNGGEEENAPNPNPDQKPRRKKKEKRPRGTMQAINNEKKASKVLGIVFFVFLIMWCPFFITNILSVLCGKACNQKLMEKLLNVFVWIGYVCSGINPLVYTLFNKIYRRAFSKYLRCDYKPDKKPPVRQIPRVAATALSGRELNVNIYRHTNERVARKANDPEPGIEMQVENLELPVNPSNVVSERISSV
Sequence of Serotonin 2 (5-HT2) receptor (Rattus norvegicus) (P14842 whole entry, looked up): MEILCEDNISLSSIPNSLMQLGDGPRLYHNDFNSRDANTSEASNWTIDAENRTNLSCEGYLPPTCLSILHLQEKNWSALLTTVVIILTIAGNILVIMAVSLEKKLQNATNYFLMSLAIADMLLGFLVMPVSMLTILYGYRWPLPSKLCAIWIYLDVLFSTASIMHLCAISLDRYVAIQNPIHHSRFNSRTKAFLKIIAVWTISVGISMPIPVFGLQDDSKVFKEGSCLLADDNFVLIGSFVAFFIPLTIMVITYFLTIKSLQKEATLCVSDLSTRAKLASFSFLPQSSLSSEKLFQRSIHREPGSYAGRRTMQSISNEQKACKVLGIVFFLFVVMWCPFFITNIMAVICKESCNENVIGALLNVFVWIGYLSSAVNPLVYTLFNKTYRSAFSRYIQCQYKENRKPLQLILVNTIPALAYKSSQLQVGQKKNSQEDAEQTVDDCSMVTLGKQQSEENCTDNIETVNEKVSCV
Sequence of Serotonin 2 (5-HT2) receptor (Rattus norvegicus) (P30994 whole entry, looked up): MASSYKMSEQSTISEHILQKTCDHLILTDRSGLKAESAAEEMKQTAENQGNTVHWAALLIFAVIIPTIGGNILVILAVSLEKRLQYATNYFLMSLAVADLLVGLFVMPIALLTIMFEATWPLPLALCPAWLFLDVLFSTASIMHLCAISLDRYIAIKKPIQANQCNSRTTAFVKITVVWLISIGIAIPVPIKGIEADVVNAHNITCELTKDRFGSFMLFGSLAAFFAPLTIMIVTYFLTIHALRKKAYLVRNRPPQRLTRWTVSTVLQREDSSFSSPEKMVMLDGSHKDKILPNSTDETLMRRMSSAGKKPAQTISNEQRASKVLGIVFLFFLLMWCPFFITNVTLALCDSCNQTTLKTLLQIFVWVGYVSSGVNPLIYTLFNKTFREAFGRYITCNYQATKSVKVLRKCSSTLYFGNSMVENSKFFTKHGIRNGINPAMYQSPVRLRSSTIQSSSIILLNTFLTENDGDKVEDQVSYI

In general, inhibition refers to the percentage by which the read-out fell short of the control. On to `N#Cc1nc2ccccc2nc1N1CCN(c2ccccc2)CC1`, for which the values for the inhibition in experiment [1] and in experiment [2] were 21.9% and 8.4%, respectively.

For `CCN1CCN(c2nc3ccc([N+](=O)[O-])cc3nc2C#N)CC1`, in experiment [1], the inhibition turned out to be 21.3%.

Regarding `CCOC(=O)CN1CCN(c2nc3ccccc3nc2C#N)CC1`, the inhibition in experiment [1] was 14.4%; in experiment [2], 5.1%.

In turn, `CCCCN1CCN(c2nc3ccccc3nc2C#N)CC1` yielded an inhibition in experiment [1] of 12.5%.

As to `CCCCCN1CCN(c2nc3ccccc3nc2C#N)CC1`, the inhibition in experiment [1] came to 18%; in experiment [2], 3.9%.

By Ki is commonly meant a dissociation constant, usually derived from enzyme kinetics or from competition with a known ligand. As for `CCN1CCN(c2nc3ccccc3nc2C#N)CC1`, the Kb in the experiment filed under Cavia porcellus was 63.1 nM. Besides, the ED50 in the experiment on Rattus norvegicus was determined as 0.015 mg/kg. Also, the inhibition in experiment [1] was found to be 80.5%; in experiment [2], 9.1%. Moreover, the Ki in experiment [3] is more than 1000 nM; in experiment [4] it was 100 nM.

As to `CN1[C@@H]2CC[C@H]1C[C@@H](OC(=O)c1c[nH]c3ccccc13)C2.Cl`, in the experiment listed under Cavia porcellus, the Kb is 3.98 nM. In addition, the ED50 in the experiment with Rattus norvegicus was determined as 0.002 mg/kg. In experiment [2], this compound came in with an inhibition of 2.4%. The figures for the Ki in experiment [3] and in experiment [4] were more than 1000 nM and 3.8 nM, respectively.

For the compound `N#Cc1nc2ccccc2nc1N1CCN(Cc2ccc3c(c2)OCO3)CC1`, the inhibition in experiment [1] amounted to 28.4%.

For the compound `Cc1ccc(N2CCN(c3nc4ccccc4nc3C#N)CC2)cc1`, the inhibition in experiment [1] worked out at 15.8%; in experiment [2], 4.6%.

Regarding `C=CCN1CCN(c2nc3ccccc3nc2C#N)CC1`, the Kb in the experiment filed under Cavia porcellus is 0.0631 nM. Besides, in the experiment on Rattus norvegicus, the ED50 came to 0.02 mg/kg. This compound yielded an inhibition in experiment [2] of 9.1%. The results for the Ki in experiment [3] and in experiment [4] were more than 1000 nM and 8 nM, respectively.

In experiment [1], `N#Cc1nc2cc([N+](=O)[O-])ccc2nc1N1CCNCC1` yielded an inhibition of 7.7%.

Regarding `CC(=O)c1ccc(N2CCN(c3nc4ccccc4nc3C#N)CC2)cc1`, the inhibition in experiment [1] turned out to be 7.4%.

For the compound `COc1ccccc1N1CCN(c2nc3ccccc3nc2C#N)CC1`, the inhibition in experiment [1] was 10.6%.

As for `N#Cc1nc2ccccc2nc1N1CCN(c2ccc([N+](=O)[O-])cc2)CC1`, the inhibition in experiment [1] came to 18%.

Turning to `COc1cccc(N2CCN(c3nc4ccccc4nc3C#N)CC2)c1`, the inhibition in experiment [1] was 3.5%; in experiment [2] it was 4.6%.

Take `N#Cc1nc2ccccc2nc1N1CCN(c2cccc(C(F)(F)F)c2)CC1`: the results for the inhibition in experiment [1] and in experiment [2] were 39.5% and 18.3%, respectively.

Regarding `N#Cc1nc2ccccc2nc1N1CCN(CCc2ccccc2)CC1`, the inhibition in experiment [1] is 29.2%; in experiment [2] it was 25%.

For `CCN1CCN(c2nc3ccc(N)cc3nc2C#N)CC1`, the inhibition in experiment [1] came out at 43.5%.

With `Cc1nccn1CC1CCc2c(c3ccccc3n2C)C1=O` (centres undefined) [ONDANSETRON], the Kb in the experiment listed under Cavia porcellus was 126 nM. Further, the ED50 in the experiment with Rattus norvegicus was determined as 0.0004 mg/kg. This compound also displayed an inhibition in experiment [2] of 0.6%.

As to `N#Cc1nc2ccccc2nc1N1CCNCC1`, the Kb in the experiment filed under Cavia porcellus was 1580 nM. Also, the ED50 in the experiment with Rattus norvegicus was 0.027 mg/kg. Also, the inhibition stood at 63.7% in experiment [1] and 9.1% in experiment [2]. Also, the Ki in experiment [3] stood at 345 nM; in experiment [4], 90 nM.

On to `N#Cc1nc2ccccc2nc1N1CCN(Cc2ccccc2)CC1`, for which the values for the inhibition in experiment [1] and in experiment [2] were 12.4% and 20.5%, respectively.

Consider `N#Cc1nc2ccccc2nc1N1CCN(c2ccc(F)cc2)CC1`, for which the inhibition in experiment [1] is 21.4%.

`N#Cc1nc2ccccc2nc1N1CCN(c2ccc(Cl)cc2)CC1`: the results for the inhibition in experiment [1] and in experiment [2] were 11% and 7%, respectively.

`CN1CCN(c2nc3ccccc3nc2C#N)CC1` had an inhibition in experiment [1] of 48.4%.

On to `CCCN1CCN(c2nc3ccccc3nc2C#N)CC1`, for which, in the experiment filed under Cavia porcellus, the Kb is 1000 nM. In the experiment on Rattus norvegicus, the ED50 was 0.38 mg/kg. Further, the inhibition came to 63.3% in experiment [1] and 12.5% in experiment [2]. Further, the Ki was more than 1000 nM in experiment [3] and 40 nM in experiment [4].
